{
  "source": "ChEMBL document CHEMBL1157475",
  "about": "“Selective influence on contextual memory: physiochemical properties associated with selectivity of benzodiazepine ligands at GABAA receptors containing the alpha5 subunit” (J Med Chem, 2008)",
  "key": {"Mus musculus [1]": {"test_system": "Mus musculus", "experiment": "Impairment of contextual memory in C57BL/6J mouse at 30 mg/kg, ip", "type": "functional, organism-based", "set-up": "dose 30 mg/kg", "how_it_was_run": "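Male C57Bl/6 mice aged 7–12 weeks, given an ip injection in 0.9% saline containing 2.5% encapsin, 20 min before training. Training was 4 min in the chamber, then three 33 s tones (85 dB, 2.9 kHz), each ending in a 0.75 mA shock for 3 s, 1 min apart. Twenty-four hours later, freezing was scored during a 4 min context test without shock.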"}, "Mus musculus [2]": {"test_system": "Mus musculus", "experiment": "Effect on spontaneous locomotor activity in C57BL/6J mouse at 30 mg/kg, ip by automated assessment", "type": "functional", "settings": "route intraperitoneal", "how_it_was_run": "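Male C57Bl/6 mice given 30 mg/kg ip, compared with vehicle-injected mice. Spontaneous locomotor activity was recorded automatically over a 40 min observation period after injection.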"}, "[3]": {"target": "T1, GABA A receptor alpha-4/beta-3/gamma-2 (Homo sapiens, UniProt P18507+P28472+P48169)", "T1 sequence (P48169 whole entry, one chain of several)": "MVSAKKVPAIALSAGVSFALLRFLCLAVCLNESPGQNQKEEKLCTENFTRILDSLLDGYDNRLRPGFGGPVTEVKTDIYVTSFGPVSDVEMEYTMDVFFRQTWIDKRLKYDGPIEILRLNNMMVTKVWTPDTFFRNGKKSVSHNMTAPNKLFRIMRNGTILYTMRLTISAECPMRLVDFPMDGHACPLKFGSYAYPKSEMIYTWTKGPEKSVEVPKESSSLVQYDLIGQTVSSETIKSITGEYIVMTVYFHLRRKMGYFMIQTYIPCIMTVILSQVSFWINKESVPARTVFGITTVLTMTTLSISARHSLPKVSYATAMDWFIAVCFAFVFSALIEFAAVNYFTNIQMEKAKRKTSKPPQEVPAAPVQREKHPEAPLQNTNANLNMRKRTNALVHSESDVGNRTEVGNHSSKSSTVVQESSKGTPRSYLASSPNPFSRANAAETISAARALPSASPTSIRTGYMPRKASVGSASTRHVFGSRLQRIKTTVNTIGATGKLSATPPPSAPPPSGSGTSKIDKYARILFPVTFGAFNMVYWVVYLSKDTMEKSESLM", "experiment": "Activity at alpha-4-beta-3-gamma-2 GABAA receptor expressed in Xenopus oocytes assessed as inhibition in GABA-induced current by voltage clamp assay", "type": "cell-based, Oocyte", "how_it_was_run": "(§1)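 cRNA for alpha and beta3 subunits (0.0065 ng/nL) plus gamma2 (0.032 ng/nL) injected into Xenopus oocytes, 50 nL each, recorded after ≥36 h. Two-electrode voltage clamp at -60 mV, room temperature, in Xenopus Ringer's pH 7.4. Drug (final 0.1% DMSO) preapplied 30 s, then coapplied with GABA at about EC20 until peak. Current normalized to response without drug.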"}, "[4]": {"target": "T2, GABA-A receptor; alpha-5/beta-3/gamma-2 (Homo sapiens, UniProt P18507+P28472+P31644)", "T2 sequence (P18507 whole entry)": "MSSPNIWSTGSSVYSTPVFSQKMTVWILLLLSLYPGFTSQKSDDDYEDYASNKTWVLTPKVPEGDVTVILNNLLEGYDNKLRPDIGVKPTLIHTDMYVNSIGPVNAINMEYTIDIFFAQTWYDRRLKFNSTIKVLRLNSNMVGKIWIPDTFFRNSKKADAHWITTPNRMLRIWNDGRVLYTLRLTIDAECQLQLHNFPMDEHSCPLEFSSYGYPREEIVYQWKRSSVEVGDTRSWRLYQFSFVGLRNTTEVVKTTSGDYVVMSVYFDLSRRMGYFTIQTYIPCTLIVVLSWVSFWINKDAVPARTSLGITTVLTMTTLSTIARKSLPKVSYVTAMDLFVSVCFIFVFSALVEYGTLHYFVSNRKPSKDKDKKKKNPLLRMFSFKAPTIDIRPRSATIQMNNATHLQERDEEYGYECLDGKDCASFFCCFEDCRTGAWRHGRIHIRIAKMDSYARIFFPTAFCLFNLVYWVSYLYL", "T2 sequence (P28472 whole entry)": "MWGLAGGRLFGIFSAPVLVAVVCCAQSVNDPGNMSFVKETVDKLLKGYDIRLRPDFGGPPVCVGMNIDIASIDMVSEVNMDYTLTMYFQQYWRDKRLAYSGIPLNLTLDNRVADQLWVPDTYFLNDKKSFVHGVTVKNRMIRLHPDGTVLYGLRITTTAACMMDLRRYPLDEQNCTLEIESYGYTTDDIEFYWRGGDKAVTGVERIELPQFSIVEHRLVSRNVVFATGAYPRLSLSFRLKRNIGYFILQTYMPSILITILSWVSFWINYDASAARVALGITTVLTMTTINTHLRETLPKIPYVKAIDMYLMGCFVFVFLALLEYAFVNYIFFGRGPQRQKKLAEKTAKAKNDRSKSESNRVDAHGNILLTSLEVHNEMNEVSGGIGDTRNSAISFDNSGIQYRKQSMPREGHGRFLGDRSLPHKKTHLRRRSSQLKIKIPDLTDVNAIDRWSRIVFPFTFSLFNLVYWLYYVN", "T2 sequence (P31644 whole entry)": "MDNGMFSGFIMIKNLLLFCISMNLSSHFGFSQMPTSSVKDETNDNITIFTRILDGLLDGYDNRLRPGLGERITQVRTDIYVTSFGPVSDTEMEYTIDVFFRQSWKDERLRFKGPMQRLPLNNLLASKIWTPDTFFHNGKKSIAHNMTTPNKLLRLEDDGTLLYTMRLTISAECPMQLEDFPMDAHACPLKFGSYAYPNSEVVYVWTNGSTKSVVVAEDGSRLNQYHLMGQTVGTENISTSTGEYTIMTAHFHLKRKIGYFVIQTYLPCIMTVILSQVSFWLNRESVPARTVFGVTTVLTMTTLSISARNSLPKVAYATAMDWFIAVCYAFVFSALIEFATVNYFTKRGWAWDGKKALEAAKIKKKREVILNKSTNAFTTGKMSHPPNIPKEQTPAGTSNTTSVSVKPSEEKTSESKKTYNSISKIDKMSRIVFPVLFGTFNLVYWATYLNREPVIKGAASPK", "experiment": "Activity at alpha-5-beta-3-gamma-2 GABAA receptor expressed in Xenopus oocytes assessed as inhibition in GABA-induced current by voltage clamp assay", "type": "cell-based, Oocyte", "how_it_was_run": "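cRNA-injected Xenopus oocytes (α5, β3 transcripts 0.0065 ng/nL, γ2 0.032 ng/nL; 50 nL), defolliculated after ≥36 h; two-electrode voltage clamp at −60 mV, room temperature, in Xenopus Ringer's pH 7.4. Ligand (1 µM; 0.1% DMSO final) preapplied 30 s, then coapplied with GABA at EC20 until peak; current change versus GABA alone.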"}, "[5]": {"target": "T3, GABA-A receptor; alpha-6/beta-3/gamma-2 (Homo sapiens, UniProt P18507+P28472+Q16445)", "T3 sequence (Q16445 whole entry, one chain of several)": "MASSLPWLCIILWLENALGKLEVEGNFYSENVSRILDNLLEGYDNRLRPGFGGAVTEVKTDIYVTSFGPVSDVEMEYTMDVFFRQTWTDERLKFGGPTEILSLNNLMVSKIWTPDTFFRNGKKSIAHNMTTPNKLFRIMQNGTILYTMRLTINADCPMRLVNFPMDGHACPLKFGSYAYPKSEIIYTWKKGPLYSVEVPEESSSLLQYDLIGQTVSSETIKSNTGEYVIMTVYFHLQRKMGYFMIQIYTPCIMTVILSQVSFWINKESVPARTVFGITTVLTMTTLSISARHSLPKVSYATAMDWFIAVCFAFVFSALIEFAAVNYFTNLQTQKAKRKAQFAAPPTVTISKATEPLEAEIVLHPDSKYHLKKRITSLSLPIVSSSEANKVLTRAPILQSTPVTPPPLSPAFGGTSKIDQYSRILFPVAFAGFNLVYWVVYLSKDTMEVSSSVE", "experiment": "Activity at alpha-6-beta-3-gamma-2 GABAA receptor expressed in Xenopus oocytes assessed as inhibition in GABA-induced current by voltage clamp assay", "type": "cell-based, Oocyte", "how_it_was_run": "as §1"}, "[6]": {"target": "T4, GABA-A receptor; alpha-1/beta-3/gamma-2 (Homo sapiens, UniProt P14867+P18507+P28472)", "T4 sequence (P14867 whole entry)": "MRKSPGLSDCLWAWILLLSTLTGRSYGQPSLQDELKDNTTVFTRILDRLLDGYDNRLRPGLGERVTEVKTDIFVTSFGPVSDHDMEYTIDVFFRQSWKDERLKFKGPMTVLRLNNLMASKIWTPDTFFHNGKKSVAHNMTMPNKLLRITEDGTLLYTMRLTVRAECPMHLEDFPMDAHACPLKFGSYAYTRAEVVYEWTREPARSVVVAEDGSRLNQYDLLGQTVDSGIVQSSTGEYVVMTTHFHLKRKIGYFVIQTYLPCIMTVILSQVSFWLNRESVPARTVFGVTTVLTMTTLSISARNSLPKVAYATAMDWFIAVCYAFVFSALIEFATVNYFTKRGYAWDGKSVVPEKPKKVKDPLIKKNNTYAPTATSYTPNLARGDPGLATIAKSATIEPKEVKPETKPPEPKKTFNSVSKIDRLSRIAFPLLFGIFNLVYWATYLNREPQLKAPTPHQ", "T4 sequence (P18507 whole entry)": "T2 sequence (P18507 whole entry)", "T4 sequence (P28472 whole entry)": "T2 sequence (P28472 whole entry)", "experiment": "Activity at GABAA alpha-1-beta-3-gamma-2 receptor expressed in Xenopus oocytes assessed as inhibition of GABA-induced current by voltage clamp assay", "type": "cell-based, Oocyte", "how_it_was_run": "as §1"}, "[7]": {"target": "T5, GABA-A receptor; alpha-2/beta-3/gamma-2 (Homo sapiens, UniProt P18507+P28472+P47869)", "T5 sequence (P18507 whole entry)": "T2 sequence (P18507 whole entry)", "T5 sequence (P28472 whole entry)": "T2 sequence (P28472 whole entry)", "T5 sequence (P47869 whole entry)": "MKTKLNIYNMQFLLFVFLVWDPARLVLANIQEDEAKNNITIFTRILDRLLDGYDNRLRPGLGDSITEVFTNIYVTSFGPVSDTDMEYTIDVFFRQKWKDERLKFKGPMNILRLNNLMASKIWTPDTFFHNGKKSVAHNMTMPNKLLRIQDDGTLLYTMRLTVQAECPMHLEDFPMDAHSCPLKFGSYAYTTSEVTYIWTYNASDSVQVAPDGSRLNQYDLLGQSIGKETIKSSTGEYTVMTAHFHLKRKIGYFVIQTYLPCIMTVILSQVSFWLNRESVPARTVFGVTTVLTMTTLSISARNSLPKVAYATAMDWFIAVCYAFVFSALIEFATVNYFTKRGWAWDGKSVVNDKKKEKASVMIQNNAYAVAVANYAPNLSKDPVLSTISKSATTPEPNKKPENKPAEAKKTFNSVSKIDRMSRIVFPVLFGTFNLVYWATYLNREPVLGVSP", "experiment": "Activity at alpha-2-beta-3-gamma-2 GABAA receptor expressed in Xenopus oocytes assessed as inhibition in GABA-induced current by voltage clamp assay", "type": "cell-based, Oocyte", "how_it_was_run": "as §1"}, "[8]": {"target": "T4, GABA-A receptor; alpha-1/beta-3/gamma-2", "experiment": "Binding affinity to GABAA alpha-1-beta-3-gamma-2 receptor", "type": "protein-complex assay"}, "[9]": {"target": "T2, GABA-A receptor; alpha-5/beta-3/gamma-2", "experiment": "Binding affinity to GABAA alpha-5-beta-3-gamma-2 receptor", "type": "protein-complex assay"}, "[10]": {"target": "T5, GABA-A receptor; alpha-2/beta-3/gamma-2", "experiment": "Binding affinity to GABAA alpha-2-beta-3-gamma-2 receptor"}, "[11]": {"target": "T6, Gamma-aminobutyric acid receptor subunit alpha-3 (Homo sapiens, UniProt P18507+P28472+P34903)", "T6 sequence (P34903 whole entry)": "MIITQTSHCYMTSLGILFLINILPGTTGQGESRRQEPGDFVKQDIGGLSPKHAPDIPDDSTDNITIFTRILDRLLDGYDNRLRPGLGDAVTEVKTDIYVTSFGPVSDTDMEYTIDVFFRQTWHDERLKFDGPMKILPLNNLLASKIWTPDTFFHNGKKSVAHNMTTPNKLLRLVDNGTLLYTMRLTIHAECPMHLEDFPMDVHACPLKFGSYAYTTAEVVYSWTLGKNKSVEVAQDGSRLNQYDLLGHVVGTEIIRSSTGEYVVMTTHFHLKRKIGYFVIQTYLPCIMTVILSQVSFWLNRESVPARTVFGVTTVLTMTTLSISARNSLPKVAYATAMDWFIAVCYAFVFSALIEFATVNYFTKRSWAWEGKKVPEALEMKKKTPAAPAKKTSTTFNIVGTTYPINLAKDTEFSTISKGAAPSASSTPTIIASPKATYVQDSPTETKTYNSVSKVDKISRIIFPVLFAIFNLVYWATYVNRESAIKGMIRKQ", "experiment": "Binding affinity to GABAA alpha-3-beta-3-gamma-2 receptor"}, "[12]": {"target": "T1, GABA A receptor alpha-4/beta-3/gamma-2", "experiment": "Binding affinity to GABAA alpha-4-beta-3-gamma-2 receptor", "type": "protein-complex assay"}, "[13]": {"target": "T3, GABA-A receptor; alpha-6/beta-3/gamma-2", "experiment": "Binding affinity to GABAA alpha-6-beta-3-gamma-2 receptor", "type": "protein-complex assay"}},
  "note": "Calls of active or inactive are those of the source. The rule behind the calls is not given here.",
  "data": [
    {"smiles": "C#Cc1ccc2c(c1)C(c1ccccc1)=N[C@H](C)c1c(C(=O)OCC)ncn1-2", "values": [
      {"measurement": "Activity", "setting": "Mus musculus [1]", "value": "Active"},
      {"measurement": "Activity", "setting": "Mus musculus [2]", "value": 1026}
    ]},
    {"smiles": "C#Cc1ccc2c(c1)C(=O)N(C)Cc1c(C(=O)OC(C)(C)C)ncn1-2", "values": [
      {"measurement": "EC50", "setting": "[3]", "value": 324000, "unit": "nM"},
      {"measurement": "EC50", "setting": "[4]", "value": 9800, "unit": "nM"},
      {"measurement": "EC50", "setting": "[5]", "value": 51700, "unit": "nM"},
      {"measurement": "EC50", "setting": "[6]", "value": 74400, "unit": "nM"},
      {"measurement": "EC50", "setting": "[7]", "value": 95500, "unit": "nM"}
    ]},
    {"smiles": "CN1CC2C(C(=O)OC(C)(C)C)=NCN2c2ccc(C#C[Si](C)(C)C)cc2C1=O", "note": "(stereo not drawn)", "values": [
      {"measurement": "Ki", "setting": "[8]", "value": 197, "unit": "nM"},
      {"measurement": "Ki", "setting": "[9]", "value": 2.61, "unit": "nM"},
      {"measurement": "Ki", "setting": "[10]", "value": 143, "unit": "nM"},
      {"measurement": "Ki", "setting": "[11]", "value": 255, "unit": "nM"},
      {"measurement": "Ki", "setting": "[12]", "value": 2.61, "unit": "nM"},
      {"measurement": "Ki", "setting": "[13]", "value": 58.6, "unit": "nM"}
    ]}
  ]
}
